System: Staphylococcus aureus
Experiment: Bactericidal activity against methicillin-sensitive Staphylococcus aureus ATCC 6538 planktonic cells assessed as reduction in bacterial growth at 31.25 ug/ml up to 1 hr by time kill assay relative to control
Assay type: functional
Set-up: scale not given: the % may be the effect or the level left
In short: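 Time-kill per CLSI on planktonic cultures, set up as the microdilution assay: 1 × 10^5 CFU/mL, 37 °C with shaking. A580 is read at 0, 1, 2, 4, 8, 16 and 24 h, and growth is expressed relative to untreated medium + microbes control. Concentrations are parent-antibiotic equivalents.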

`O=C(O)c1cn(C2CC2)c2cc(N3CCN(C(=O)Oc4ccc(CC(P(=O)(O)O)P(=O)(O)O)cc4)CC3)c(F)cc2c1=O` gave an Activity of 100%.
